# Assay results reported in the RNAGym collection of RNA variant scans (doi:10.1126/science.aae0568).
# This sample holds only a part of the variants without activity.
# B1: tRNA (parent)
# chain: GUUCCGUUGGCGUAAUGGUAACGCGUCUCCCUCCUAAGGAGAAGACUGCGGGUUCGAGUCCCGUACGGAACG
# Variants of: B1
# Experiment: yeast fitness relative to wild type (ratio to wild type); higher = fitter; tRNA-Arg(CCU), competitive growth, 37 C, YPD
# In short: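 Start and end populations of a pooled competition were compared by 100-nucleotide paired-end sequencing of gene amplicons. The Saccharomyces cerevisiae strains carried tRNA-Arg(CCU) gene variants at the native genomic locus, synthesised with a 3% per-site mutation rate at 69 sites, and competed in YPD at 37°C for 24 hours in six parallel replicates. Darwinian fitness relative to wild type was based on the change in genotype frequencies. Genotypes required ≥ 100 starting reads, and estimates < 0.5 were set to 0.5.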
row,Variant,yeast fitness
1,GUUCCGUUGGAGUAAUGGUAACGCGUCUCCCUCCUAAGGAGAAGACUGCGGGUUCGGGUCCCGUACGGUACG [C11A A57G A69U],≤ 0.5
2,GUUCCGUUGGAGUAAUGGUAACGCGUCUCGCUCCUAAGGAGAAGUCUGCGGGUUCGAGUACCGUACGGAACG [C11A C30G A45U C60A],0.537
3,GUUCCGUUGGAGUAAUGGUAACGUGUCUCCCUCCUAAGGAGAAGACUACGGGUUCGAGUCCCGUACGGAACG [C11A C24U G48A],≤ 0.5
4,GUUCCGUUGGAGUAAUGGUAACGCGUCUUCCUUCUAAGGAGAAGACUGCGGGUCCGAGUCCCGUACGGAACG [C11A C29U C33U U54C],≤ 0.5
5,GUUCCGUUGGAGUAAUGGUAACGCGUUUCCCUCCUAAGGAGAAGACUGCGGGUUCGAGUCCCGUACGGAACG [C11A C27U],0.646
6,GUUCCGUUGGAGUAAUGGUAACGCGUAUCCCUCCUAAGGAGAAGACUGCGGGUUCGAGUCCCGUACGGAACG [C11A C27A],0.654
7,GUUCCGUUGGAGUAAUGGUAAGGCGUCUGCCUCCUAAGGAGAAGACUGCGGGUUCGAGUCUAGUACGGAGCG [C11A C22G C29G C61U C62A A70G],≤ 0.5
8,GUUCCGUUGGAGUAAUGGUAACGCGUCUCCAUCCUAAGGAGAACACUGCGGGUUCGAGUCCCGUCCGGAACG [C11A C31A G44C A65C],≤ 0.5
9,GUUCCGUUGGAGUAAUGGUAACGCGUCUCCGUCCUAAGGAGUAGACUGCGGGUUCGAGUCCAGUAUGGUACG [C11A C31G A42U C62A C66U A69U],≤ 0.5
10,GUUCCGUUGGAGUAAUGGUAACGCGUCUCUCUCCUAAGGAGAAGACUGGGGGUUCGAGUCCCGUACGGAACG [C11A C30U C49G],0.579
11,GUUCCGUUGGAGUAAUGGUAACGGGUCUCCCUCCUAAGGAGAAGACGGCGGGUUCGAGUCCCGUACGGAACG [C11A C24G U47G],≤ 0.5
12,GUUCCGUUGGAGUAAUGGUAACGCGUCUCUUUCCUGAGCAGAAGUCUGCGGCUUCGAGUACCGUACGGAACG [C11A C30U C31U A36G G39C A45U G52C C60A],≤ 0.5
13,GUUCCGUUGGAGUAAUGGUAACGCGUCUCCCUCGUAAGGAGAAGACUGCGGGUUCGAGUCCCGUACAGAACG [C11A C34G G67A],≤ 0.5
14,GUUCCGUUGGAGUAAUGGUAAUGCGUCUCCCUCCUAAGGAGAAGACUGCGGGUCCGAGUCCCGUACGGAACG [C11A C22U U54C],≤ 0.5
15,GUUCCGUUGGAGUAAUGGUAACGCGUCUCCCUACUAAGGAGAAGACUGCGGGUUCGAGUCCCGUACGAAACG [C11A C33A G68A],0.557
16,GUUCCGUUGGAGUAAUGGUAACGCGUGUCCCUCCUAAGGAGAAGACUGCGGGUUCGAGUCCCGUACGGACCG [C11A C27G A70C],≤ 0.5
17,GUUCCGUUGGAGUAAUGGUAACGCGUAUACCUCCUAAGGAGCAGACAGCGGAUUCGAGCCCCGUACGGAACG [C11A C27A C29A A42C U47A G52A U59C],0.503
18,GUUCCGUUGGAGUAAUGGUAACGCGUGUCCAUCCUAAGGAGAAGACUGCGGGUUCGAGUCCCGUACGGAACG [C11A C27G C31A],0.543
19,GUUCCGUUGGAGUAAUGGUAACGCGUCUCCCUCAUAAGGAGAAGACUGCGGCUUCGAGUCCCGUACGGAACG [C11A C34A G52C],0.541

row,Variant,yeast fitness
1,GUUCCGUUGGAGUAAUGGUAACGCGUUUCCCUCCUAAGGAGAAUACUGCGGGUUCGAGUCCCGUACGGAACG [C11A C27U G44U],≤ 0.5
2,GUUCCGUUGGAGUAAUGGUAACGGGUCUCGCUCCUAAGGAGAAGACUGCGGGUUCGAGUCCCGUACGGAACG [C11A C24G C30G],0.599
3,GUUCCGUUGGAGUAAUGGUAAGGCGUCUUCCCCCUAAGGAGAAGACUGCGGGUUCGAGUCCCGUACGGAACG [C11A C22G C29U U32C],0.706
4,GUUCCGUUGGAGUAAUGGUAACGCGUGUCCCUCCUAAGGAGAAGACUGCAGGUUCGAGUCCCGGACGGAACG [C11A C27G G50A U64G],≤ 0.5
5,GUUCCGUUGGAGUAAUGGUAACGCGUCUCCUUCCUACGGAGAAGACUGCGGGUUCGAGUCCCGUAUGGAACG [C11A C31U A37C C66U],≤ 0.5
6,GUUCCGUUGGAGUAAUGGUAACGCGUUUCCAUCCUAAGGAGAAGACUGCGGGUUCGAGUCCCGUACGGAACG [C11A C27U C31A],≤ 0.5
7,GUUCCGUUGGAGUAAUGGUAACGCGUCUCCAUCCUAAGGAGAACACUGCGGGUUCGAGUCCCGUACGGAACG [C11A C31A G44C],≤ 0.5
8,GUUCCGUUGGAGUAAUGGUAACGCGUCUCCCUCCUAAGGAGAAGUCUGCUGGUCCGAGUCCCGAACGGAACG [C11A A45U G50U U54C U64A],≤ 0.5
9,GUUCCGUUGGAGUAAUGGUAAUGCGUCUCCCUCCUAAGGAGAAGACUGCGGGUUAGAGUCCCGUACGGAACG [C11A C22U C55A],≤ 0.5
10,GUUCCGUUGGAGUAAUGGUAACGUGUAUCCCUCCUAAGGAGAAGACUGCGGGUUCGAGUCCGGUACGGAACG [C11A C24U C27A C62G],≤ 0.5
11,GUUCCGUUGGAGUAAUGGUAAUGCGGCUCCCUCCUAAGGUGAAGACUCCGGGUUCGAGUCCCGUACGGAACG [C11A C22U U26G A40U G48C],0.537
12,GUUCCGUUGGAGUAAUGGUAACGUGUCUCCCUCCUAAGGAGAAGACUGCGGGUUCGAGUCCCGUACCGAGCG [C11A C24U G67C A70G],≤ 0.5
13,GUUCCGUUGGAGUAAUGGUAACGCGUUCCCCUCCUAAGGAGAAGACUGCGGGUUCGCGUCCAGUACGGAACG [C11A C27U U28C A57C C62A],0.716
14,GUUCCGUUGGAGUAAUGGUAACGGGUCUCUUUCCUAAGGAGAAGACUGCGGGUUCGAGUCUCGUACCGAACG [C11A C24G C30U C31U C61U G67C],≤ 0.5
15,GUUCCGUUGGAGUAAUGGUAACGCGUCUGCCUCCUAAGGAGAAGACUGCGGGUUCGAGUCCCGUAUGGAACG [C11A C29G C66U],0.525
16,GUUCCGUUGGAGUAAUGGUAACGCGUGUCCCUCAUAAGGAGCAGACUGCGGGUCCGAGUACGGUACGGAUCG [C11A C27G C34A A42C U54C C60A C62G A70U],0.624
17,GUUCCGUUGGAGUAAUGGUAACGCGUGUCCCUCCUAAGGAGAAGACUGCGGGUUCGAGUCCCGAGCUGAACG [C11A C27G U64A A65G G67U],≤ 0.5
18,GUUCCGUUGGAGUAAUGGUAAGGCGUCUGCCUCCUAAGGAGAAGACUGCGGGAUGGAGUCCCGUACGGAACG [C11A C22G C29G U53A C55G],≤ 0.5
